# Rows were chosen to be rich in hits. Some 6.1% of all compounds tested hit in one or more screens of this group.
# BB579 growth dn: reduces growth of yeast BB579 in restrictive medium; inhibition, % at 10 µM; AID 804; S. cerevisiae BB579 growth, OD615, 48 h; actives 0.51% (n = 140,000);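 active = inhibition above a set limit, 3 SD over the mean compound inhibition, cut at about 44% in these data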
#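 Assay system – yeast BB579 (DeaD) · Dosing – single compound dose of 10 µM, 0.25% DMSO final · Detection – OD615 turbidity measurement · Buffer or medium – CSMM-D restrictive synthetic medium containing dextrose (glucose) · Benchmarks – positive control amphotericin B 10 µg/mL · Incubation – 48 h exposure, 30 °C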
# Measles CPE: protection of cells from measles virus; Measles virus-infected cells, CPE protection, absorbance; protection (pct of control), % at 4 µM; actives 1.5% (n = 140,000); in the data active = protection mostly above about 24%, no sharp cut-off; inactive = mostly below about 26%
# RAM network inh: inhibitors of the yeast RAM network; inhibition, % at 50 µM; actives 1.8% (n = 190,000); S. cerevisiae dse1pr::URA3 reporter, 5-FOA growth OD615, 2 d; analog-sensitive cbk1-as2 kinase mutant strain;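 active = inhibition above a set limit, 3 SD over mean compound inhibition, cut at about 8.4% in these data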;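 note: inhibition rescues growth on 5-FOA so higher OD means more RAM inhibition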
# WT yeast gro inh: growth inhibition of WT yeast, mitochondrial fusion screen; mitochondrial fusion phenotypic screen, WT strain; inhibition, % at 10 µM; actives 2.1% (n = 190,000); AID 1362; in the data active = inhibition above about 58%; tested in S. cerevisiae
# hDAT+cocaine: changed human dopamine transporter uptake under cocaine IC80. Q01959. LLC-PK1 hDAT cells, [14C]-dopamine uptake with cocaine IC80; actives deviate in either direction. B-score at 10 µM. actives 1.3% (n = 110,000). AID 449768;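 active = Z score or B-score, a plate-position-corrected score, falls beyond the plate's 99.7% confidence bounds, in either direction; inactive = both scores lie inside the 99.7% bounds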
# Target sequence (Q01959 whole entry, looked up): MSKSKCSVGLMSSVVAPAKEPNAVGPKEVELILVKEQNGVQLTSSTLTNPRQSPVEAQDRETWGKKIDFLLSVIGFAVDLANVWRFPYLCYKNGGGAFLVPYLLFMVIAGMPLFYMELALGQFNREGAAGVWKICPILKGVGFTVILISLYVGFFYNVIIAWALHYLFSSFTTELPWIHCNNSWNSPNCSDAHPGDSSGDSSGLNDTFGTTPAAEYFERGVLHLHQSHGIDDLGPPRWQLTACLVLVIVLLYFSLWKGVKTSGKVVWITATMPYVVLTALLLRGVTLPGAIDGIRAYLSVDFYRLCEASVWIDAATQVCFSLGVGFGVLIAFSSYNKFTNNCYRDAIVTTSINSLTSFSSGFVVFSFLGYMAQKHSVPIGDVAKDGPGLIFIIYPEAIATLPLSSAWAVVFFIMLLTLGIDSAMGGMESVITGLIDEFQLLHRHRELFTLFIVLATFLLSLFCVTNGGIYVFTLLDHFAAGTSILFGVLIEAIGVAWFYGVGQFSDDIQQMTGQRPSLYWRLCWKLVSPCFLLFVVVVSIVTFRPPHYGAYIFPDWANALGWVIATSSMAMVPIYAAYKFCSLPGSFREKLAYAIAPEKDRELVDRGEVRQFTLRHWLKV
# Yeast life ext: extends the lifespan of yeast; actives 0.68% (n = 130,000); S. cerevisiae growth with nicotinamide, OD615; deaD strain in restrictive glucose medium; AID 775; inhibition of the nicotinamide effect, % at 10 µM;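 active = inhibition above a set limit, placed 3 SD over the median of all compounds, cut at about 26% in these data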
#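 Assay system: engineered S. cerevisiae DeaD replicative-lifespan strain, galactose-grown log-phase cells; medium: restrictive CSMM-D dextrose medium; also added: nicotinamide, 1.5 mM, co-present with compound; schedule: 48 h compound exposure at 30 °C, humidified; detection: absorbance at 615 nm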
# RAM efflux-def: RAM network inhibitors in efflux-deficient yeast; S. cerevisiae efflux-deficient reporter strain, 5-FOA growth OD615, 2 days; max inhibition, %; shares compounds with RAM network inh; 1,200 tested, under 10 active; call rule not given here
# Hits are given with their value; i = inactive; nt = no result given.
SMILES,BB579 growth dn,Measles CPE,RAM network inh,WT yeast gro inh,hDAT+cocaine,Yeast life ext,RAM efflux-def
CCCCn1c(-c2cccs2)nc2nc3ccccc3nc21,i,i,12,i,i,i,i
CC(C)n1c2ccccc2c2cc([N+](=O)[O-])ccc21,i,i,i,i,nt,i,nt
C=CCn1c(SC/C=C/c2ccccc2)nnc1-c1sc(N)nc1C,i,i,i,i,i,i,nt
CCCCN1C(=O)C2(NNc3ccccc3O2)c2ccccc21 (stereo not given),i,i,15,i,i,i,i
O=C(Nc1ccc(Cl)cc1)C1=Cc2cc(Cl)ccc2OC1,i,i,i,i,i,i,nt
CCCC(=O)C1=C(O)C(C(=O)OC)C(C)(C)CC1=Nc1cccc2ccccc12 (stereo not given),i,i,12.3,i,3.01,nt,i
CC1(OC(=O)C2CCCC2)C(=O)C=C2C=C(c3ccsc3)N(CCc3c[nH]c4ccccc34)C=C2C1=O (stereo not given),nt,nt,nt,nt,i,nt,nt
CC1CCCC(NC(=O)COC(=O)CSc2ccc3ccccc3c2)C1C (stereo not given),i,i,12.5,i,nt,i,i
O=C(Nc1cc(Sc2ccccn2)cc([N+](=O)[O-])c1)c1cccc(Cl)c1,i,i,12,i,nt,i,i
Cc1cccc(NC(=O)CCC(=O)OCC(=O)c2ccc(Oc3ccc([N+](=O)[O-])cc3)cc2)c1,i,i,21,i,nt,i,i
C/C=C/c1ccc(OCC(=O)OCc2csc(Nc3ccc(C)cc3)n2)c(OC)c1,i,i,11.6,i,nt,i,i
COC(=O)C1N[C@@H]([C@@H](NC(=O)COc2ccccc2)C(=O)Nc2ccc(OC)cc2)SC1(C)C (stereo not given in full),nt,nt,nt,nt,i,nt,nt
COc1ccc(N2CCN(Cc3nc4ccccc4c(=O)[nH]3)CC2)cc1,i,i,i,i,i,i,nt
O=C(O)C1CCCN1S(=O)(=O)c1ccc(Cl)c(Cl)c1 (stereo not given),i,i,i,i,i,i,nt
COC(=O)c1ccc(N2C(=O)CC(N3CCN(c4ccccc4)CC3)C2=O)cc1 (stereo not given),nt,nt,nt,nt,i,nt,nt
COc1ccc(/C=C2/CCc3ccccc3C2=O)cc1CN1CCOCC1,i,i,i,i,nt,i,nt
N#Cc1cnc2c(-c3ccccc3)c(-c3ccccc3)nn2c1N,nt,nt,i,i,nt,nt,nt
CO/N=C/c1ccc(Oc2ccc(C)cc2)c([N+](=O)[O-])c1,nt,nt,i,i,nt,nt,nt
COc1cc(/C=C2\SC(=S)N(CCC(=O)Nc3ccccc3)C2=O)cc(OC)c1OC,nt,nt,i,i,nt,nt,nt
COC(=O)/C(=C1/Oc2ccc(C)cc2S1)C(F)(F)F,i,i,i,i,nt,i,nt
O=C(C1=C[C@H](c2csc3ccccc23)C[C@H](OCc2ccc(CO)cc2)O1)N1CCOCC1,nt,nt,14,i,i,nt,i
COc1cccc(C(=O)C2CN(c3ccccc3)CC2c2ccc(Cl)cc2)c1 (stereo not given),i,i,14.9,i,i,i,i
CCN(CC)S(=O)(=O)c1cc(NS(=O)(=O)c2c(Cl)cccc2Cl)ccc1C,i,i,14.5,i,nt,27.7,i
CN1CCC(N2CCN(c3cccc(C(F)(F)F)c3)CC2)CC1,i,i,i,i,i,i,nt
Cc1nc(SCC(=O)O)c(C#N)c(C)c1CC(=O)c1ccccc1,nt,nt,i,i,nt,nt,nt
SMILES,BB579 growth dn,Measles CPE,RAM network inh,WT yeast gro inh,hDAT+cocaine,Yeast life ext,RAM efflux-def
O=C(COC(=O)c1cccc(S(=O)(=O)NCc2ccccc2)c1)c1ccc2c(c1)OCCO2,i,i,i,i,nt,i,nt
O=C(Nc1ccc2c(c1)OCO2)c1cnn2c(C(F)(F)F)cc(-c3ccco3)nc12,i,i,i,i,i,i,nt
COc1ccc(/C=C2\SC(=O)N(CCC(=O)Nc3ccccc3)C2=O)cc1OC,i,i,13,i,nt,i,i
COC(=O)CCSCC(=O)N1N=C(c2ccc(Br)cc2)CC1c1cccc(OC)c1OC (stereo not given),nt,nt,13,i,nt,nt,i
COc1cccc(NC(=S)NCCC(c2ccccc2)c2ccccc2)c1,i,i,12,76,i,i,i
CCOC(=O)c1sc(-c2ccc(OC)cc2)cc1NC(C)=O,i,i,18,i,nt,i,i
FC(F)(F)c1cc(-c2ccco2)nc(NCc2ccco2)n1,i,i,i,i,i,i,nt
CC(C)=CCc1c(O)c(CC=C(C)C)c2c(c1O)C(=O)CC(c1ccc(O)cc1)O2 (stereo not given),nt,nt,13,91,i,nt,i
Nc1nn2c(-c3ccccc3)cc(=O)[nH]c2c1N=Nc1ccc(Br)cc1,nt,nt,14,i,nt,nt,i
CCOC(=O)N/N=C(\C)c1ccc(OC(F)F)cc1OC(F)F,i,i,i,i,nt,i,nt
Cc1ccc(-n2ncc3c(=O)[nH]c(SCC(=O)N4CCN(c5ccccc5)CC4)nc32)cc1,i,i,i,i,i,nt,nt
CCCC(=O)Oc1c(S(=O)(=O)c2ccc(C)cc2)c(C)nn1C(C)(C)C,nt,nt,12,i,nt,nt,i
C=CCc1ccc(OCC(O)CN2CCCCC2C)c(OC)c1 (stereo not given),i,i,i,nt,i,i,nt
Cc1nc(N2CCC(C)CC2)c2oc3ccccc3c2n1,i,i,i,i,i,i,nt
CCN(CC)S(=O)(=O)c1cccc(C(=O)OCC(=O)c2ccc3c(c2)OCCO3)c1,i,i,14,i,nt,i,i
CC(C)CCOc1ccc(C(=O)N2CCCC2C(=O)O)cc1 (stereo not given),nt,nt,i,i,nt,nt,nt
CCOCCCNC(=S)Nc1ccc(S(N)(=O)=O)cc1,i,i,i,i,nt,i,nt
CN1C(=O)/C(=C/c2ccccc2OCc2cccc(F)c2)NC1=S,i,i,11,i,i,i,i
O=C(NCc1ccccc1C(F)(F)F)C1CC(c2ccccc2[N+](=O)[O-])=NO1 (stereo not given),i,i,i,i,i,i,nt
COc1ccc(-c2[nH]ncc2CN2C[C@@H]3CCC[C@H]2C3)c(F)c1,nt,nt,i,i,nt,nt,nt
CCOC(=O)CSc1nc2ccccc2c(=O)n1C1CCCC1,i,i,13,i,i,i,i
Cc1ccccc1Cn1c(C(=O)OC(C)C)cc2c1ccn2C,i,i,i,i,i,i,nt
CCOC(=O)CSc1nc(-c2ccccc2)nc2c1oc1ccccc12,i,i,i,i,i,i,nt
Cc1[nH]n(-c2ccccc2)c(=O)c1N=Nc1ccccc1,nt,nt,13,i,nt,nt,i
COCCNC(=O)C(c1ccc(C)o1)N(C(=O)C(=O)NC1CCCCC1)c1ccc(F)cc1 (stereo not given),nt,nt,i,i,nt,nt,nt
Cc1ccc(-n2ncc3c(=O)[nH]c(SCC(=O)N4CCCc5ccccc54)nc32)cc1,i,i,11.7,i,i,i,i
O=C(N/N=C/c1ccccc1[N+](=O)[O-])c1ccc(COc2ccccc2-c2ccccc2)cc1,i,i,i,i,nt,i,nt

# Source: PubChem
